System: U2OS
Assay: Multiplex assay against U2OS
Type: toxicity, cell-based
Settings: human
How it was run: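 Imaging took place on a CQ1 microscope at 37°C and 5% CO2 once compound had been added to live cells stained at seeding with Hoechst33342, BioTracker Green Microtubule Cytoskeleton Dye, MitoTracker Red and Annexin V Alexa Fluor 680. CellPathfinder machine-learning gating classed cells as Hoechst high-intensity objects or normal cells, classed normal cells as having healthy, pyknosed or fragmented nuclei, and classed pyknosed cells as mitotic or apoptotic. Tubulin, mitochondrial-mass and membrane-permeability phenotypes are per cents of the healthy-nucleus cells.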

[1] = 12 h, 1 µM, compound concentration 1 uM, replicate 1
[2] = 12 h, 1 µM, compound concentration 1 uM, replicate 2
[3] = 12 h, 10 µM, compound concentration 10 uM, replicate 1
[4] = 12 h, 10 µM, compound concentration 10 uM, replicate 2
[5] = 24 h, 1 µM, compound concentration 1 uM, replicate 1
[6] = 24 h, 1 µM, compound concentration 1 uM, replicate 2
[7] = 24 h, 10 µM, compound concentration 10 uM, replicate 1
[8] = 24 h, 10 µM, compound concentration 10 uM, replicate 2
[9] = 48 h, 1 µM, compound concentration 1 uM, replicate 1
[10] = 48 h, 1 µM, compound concentration 1 uM, replicate 2
[11] = 48 h, 10 µM, compound concentration 10 uM, replicate 1
[12] = 48 h, 10 µM, compound concentration 10 uM, replicate 2

## Cc1ccc2c(c1)c1c(n2CCc2ccc(C)nc2)CCN(C)C1 [LATREPIRDINE]
[1]
  Population Apoptotic (%): 53%
  Population Fragmented Nuclei (%): 8%
  Population Healthy Nuclei (%): 81%
  Population Hoechst High Intensity Objects (%): 7%
  Population Membrane Permeable-Phenotype (%): 6%
  Population Mitochondria Different-Phenotype (%): 46%
  Population Mitotic Cells (%): 46%
  Population Normal (%): 92%
  Population Pyknosed Nuclei (%): 9%
  Population Tubulin-Different-Phenotype (%): 42%
  Total Cell Count: 147
[2]
  Population Apoptotic (%): 100%
  Population Fragmented Nuclei (%): 27%
  Population Healthy Nuclei (%): 67%
  Population Hoechst High Intensity Objects (%): 16%
  Population Membrane Permeable-Phenotype (%): 5%
  Population Mitochondria Different-Phenotype (%): 27%
  Population Mitotic Cells (%): 0%
  Population Normal (%): 83%
  Population Pyknosed Nuclei (%): 4%
  Population Tubulin-Different-Phenotype (%): 27%
  Total Cell Count: 61
[3]
  Population Apoptotic (%): 47%
  Population Fragmented Nuclei (%): 11%
  Population Healthy Nuclei (%): 64%
  Population Hoechst High Intensity Objects (%): 7%
  Population Membrane Permeable-Phenotype (%): 21%
  Population Mitochondria Different-Phenotype (%): 97%
  Population Mitotic Cells (%): 52%
  Population Normal (%): 92%
  Population Pyknosed Nuclei (%): 24%
  Total Cell Count: 142
[4]
  Population Apoptotic (%): 88%
  Population Fragmented Nuclei (%): 7%
  Population Healthy Nuclei (%): 65%
  Population Hoechst High Intensity Objects (%): 8%
  Population Membrane Permeable-Phenotype (%): 42%
  Population Mitochondria Different-Phenotype (%): 100%
  Population Mitotic Cells (%): 11%
  Population Normal (%): 91%
  Population Pyknosed Nuclei (%): 26%
  Population Tubulin-Different-Phenotype (%): 100%
  Total Cell Count: 103
[5]
  Population Apoptotic (%): 47%
  Population Fragmented Nuclei (%): 6%
  Population Healthy Nuclei (%): 83%
  Population Hoechst High Intensity Objects (%): 3%
  Population Membrane Permeable-Phenotype (%): 4%
  Population Mitochondria Different-Phenotype (%): 38%
  Population Mitotic Cells (%): 52%
  Population Normal (%): 96%
  Population Pyknosed Nuclei (%): 10%
  Population Tubulin-Different-Phenotype (%): 30%
  Total Cell Count: 166
[6]
  Population Apoptotic (%): 55%
  Population Fragmented Nuclei (%): 23%
  Population Healthy Nuclei (%): 67%
  Population Hoechst High Intensity Objects (%): 13%
  Population Membrane Permeable-Phenotype (%): 10%
  Population Mitochondria Different-Phenotype (%): 27%
  Population Mitotic Cells (%): 44%
  Population Normal (%): 86%
  Population Pyknosed Nuclei (%): 8%
  Population Tubulin-Different-Phenotype (%): 14%
  Total Cell Count: 74
[7]
  Population Apoptotic (%): 71%
  Population Fragmented Nuclei (%): 12%
  Population Healthy Nuclei (%): 54%
  Population Hoechst High Intensity Objects (%): 8%
  Population Membrane Permeable-Phenotype (%): 24%
  Population Mitochondria Different-Phenotype (%): 97%
  Population Mitotic Cells (%): 28%
  Population Normal (%): 91%
  Population Pyknosed Nuclei (%): 33%
  Population Tubulin-Different-Phenotype (%): 100%
  Total Cell Count: 172
[8]
  Population Apoptotic (%): 76%
  Population Fragmented Nuclei (%): 4%
  Population Healthy Nuclei (%): 56%
  Population Hoechst High Intensity Objects (%): 4%
  Population Membrane Permeable-Phenotype (%): 56%
  Population Mitochondria Different-Phenotype (%): 100%
  Population Mitotic Cells (%): 24%
  Population Normal (%): 95%
  Population Pyknosed Nuclei (%): 38%
  Total Cell Count: 119
[9]
  Population Apoptotic (%): 40%
  Population Fragmented Nuclei (%): 4%
  Population Healthy Nuclei (%): 81%
  Population Hoechst High Intensity Objects (%): 2%
  Population Membrane Permeable-Phenotype (%): 6%
  Population Mitochondria Different-Phenotype (%): 11%
  Population Mitotic Cells (%): 59%
  Population Normal (%): 97%
  Population Pyknosed Nuclei (%): 13%
  Population Tubulin-Different-Phenotype (%): 22%
  Total Cell Count: 150
[10]
  Population Apoptotic (%): 60%
  Population Fragmented Nuclei (%): 17%
  Population Healthy Nuclei (%): 75%
  Population Hoechst High Intensity Objects (%): 10%
  Population Membrane Permeable-Phenotype (%): 16%
  Population Mitochondria Different-Phenotype (%): 8%
  Population Mitotic Cells (%): 40%
  Population Normal (%): 89%
  Population Pyknosed Nuclei (%): 7%
  Population Tubulin-Different-Phenotype (%): 10%
  Total Cell Count: 68
[11]
  Population Apoptotic (%): 64%
  Population Fragmented Nuclei (%): 14%
  Population Healthy Nuclei (%): 43%
  Population Hoechst High Intensity Objects (%): 6%
  Population Membrane Permeable-Phenotype (%): 28%
  Population Mitochondria Different-Phenotype (%): 90%
  Population Mitotic Cells (%): 35%
  Population Normal (%): 93%
  Population Pyknosed Nuclei (%): 41%
  Population Tubulin-Different-Phenotype (%): 95%
  Total Cell Count: 240
[12]
  Population Apoptotic (%): 62%
  Population Fragmented Nuclei (%): 13%
  Population Healthy Nuclei (%): 44%
  Population Hoechst High Intensity Objects (%): 5%
  Population Membrane Permeable-Phenotype (%): 52%
  Population Mitochondria Different-Phenotype (%): 94%
  Population Mitotic Cells (%): 37%
  Population Normal (%): 95%
  Population Pyknosed Nuclei (%): 42%
  Population Tubulin-Different-Phenotype (%): 97%
  Total Cell Count: 156

## CC(C)CC(=O)Nc1[nH]nc2c1CN(C(=O)C1CCN(C)CC1)C2(C)C [PHA-793887]
[1]
  Population Apoptotic (%): 25%
  Population Fragmented Nuclei (%): 3%
  Population Healthy Nuclei (%): 92%
  Population Hoechst High Intensity Objects (%): 1%
  Population Membrane Permeable-Phenotype (%): 8%
  Population Mitochondria Different-Phenotype (%): 30%
  Population Mitotic Cells (%): 75%
  Population Normal (%): 98%
  Population Tubulin-Different-Phenotype (%): 30%
  Total Cell Count: 161
[2]
  Population Apoptotic (%): 20%
  Population Fragmented Nuclei (%): 8%
  Population Healthy Nuclei (%): 87%
  Population Hoechst High Intensity Objects (%): 11%
  Population Membrane Permeable-Phenotype (%): 9%
  Population Mitochondria Different-Phenotype (%): 39%
  Population Mitotic Cells (%): 80%
  Population Normal (%): 88%
  Population Pyknosed Nuclei (%): 4%
  Population Tubulin-Different-Phenotype (%): 35%
  Total Cell Count: 87
[3]
  Population Apoptotic (%): 72%
  Population Fragmented Nuclei (%): 17%
  Population Healthy Nuclei (%): 68%
  Population Hoechst High Intensity Objects (%): 3%
  Population Membrane Permeable-Phenotype (%): 12%
  Population Mitochondria Different-Phenotype (%): 29%
  Population Mitotic Cells (%): 28%
  Population Normal (%): 96%
  Population Pyknosed Nuclei (%): 13%
  Population Tubulin-Different-Phenotype (%): 32%
  Total Cell Count: 188
[4]
  Population Apoptotic (%): 50%
  Population Fragmented Nuclei (%): 11%
  Population Healthy Nuclei (%): 78%
  Population Hoechst High Intensity Objects (%): 14%
  Population Membrane Permeable-Phenotype (%): 21%
  Population Mitochondria Different-Phenotype (%): 34%
  Population Mitotic Cells (%): 50%
  Population Normal (%): 85%
  Population Pyknosed Nuclei (%): 10%
  Population Tubulin-Different-Phenotype (%): 26%
  Total Cell Count: 136
[5]
  Population Apoptotic (%): 22%
  Population Fragmented Nuclei (%): 5%
  Population Healthy Nuclei (%): 91%
  Population Hoechst High Intensity Objects (%): 1%
  Population Membrane Permeable-Phenotype (%): 3%
  Population Mitochondria Different-Phenotype (%): 24%
  Population Mitotic Cells (%): 77%
  Population Normal (%): 98%
  Population Pyknosed Nuclei (%): 3%
  Population Tubulin-Different-Phenotype (%): 29%
  Total Cell Count: 148
[6]
  Population Apoptotic (%): 50%
  Population Fragmented Nuclei (%): 9%
  Population Healthy Nuclei (%): 85%
  Population Hoechst High Intensity Objects (%): 2%
  Population Membrane Permeable-Phenotype (%): 9%
  Population Mitochondria Different-Phenotype (%): 43%
  Population Mitotic Cells (%): 50%
  Population Normal (%): 97%
  Population Pyknosed Nuclei (%): 4%
  Population Tubulin-Different-Phenotype (%): 34%
  Total Cell Count: 82
[7]
  Population Apoptotic (%): 72%
  Population Fragmented Nuclei (%): 9%
  Population Healthy Nuclei (%): 73%
  Population Hoechst High Intensity Objects (%): 4%
  Population Membrane Permeable-Phenotype (%): 24%
  Population Mitochondria Different-Phenotype (%): 45%
  Population Mitotic Cells (%): 27%
  Population Normal (%): 95%
  Population Pyknosed Nuclei (%): 17%
  Population Tubulin-Different-Phenotype (%): 33%
  Total Cell Count: 287
[8]
  Population Apoptotic (%): 55%
  Population Fragmented Nuclei (%): 19%
  Population Healthy Nuclei (%): 69%
  Population Hoechst High Intensity Objects (%): 16%
  Population Membrane Permeable-Phenotype (%): 21%
  Population Mitochondria Different-Phenotype (%): 36%
  Population Mitotic Cells (%): 44%
  Population Normal (%): 83%
  Population Pyknosed Nuclei (%): 10%
  Population Tubulin-Different-Phenotype (%): 29%
  Total Cell Count: 172

Source: ChEMBL document CHEMBL4689842, “EUbOPEN Chemogenomics Library wave 1” (2021)
